Results reported in paper PMC11831733 (RSC Advances, 2025).
In brackets after ≈: the same amount, converted by molar mass.

What was measured:
C. acutatum (BCC 58146) = assay: microbe, parasite or virus in culture; assay type: cell-based; conditions: Colletotrichum acutatum, read-out: Anti-phytopathogenic fungal (MIC, μM) C. acutatum
[1] = test system: A. brassicicola (BCC 42724); assay: microbe, parasite or virus in culture; assay type: cell-based; conditions: Alternaria brassicicola, read-out: Anti-phytopathogenic fungal (MIC, μM) A. brassicicola
[2] = Cytotoxicity, resazurin microplate assay; assay type: cell-based; conditions: human, MCF-7 cells (human breast cancer, ATCC HTC-22)
Method in brief: (§1)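 Test compound and cell suspension were combined in triplicate wells and kept at 37 °C in humidified 5% CO2 for 3 d (MCF-7) or 5 d (NCI-H187). A 62.6 μg mL−1 resazurin solution was then added, followed by 4 h at 37 °C. Fluorescence was read bottom-mode at excitation 530 nm and emission 590 nm, and the blank was subtracted.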

[3] = test system: Vero cells (African green monkey kidney fibroblast); assay: in vitro; assay type: cell-based; conditions: read-out: Cytotoxicity (IC50, μM) Vero
in vitro = assay type: cell-based, African green monkey; conditions: African green monkey, Cytotoxicity (IC50, μM) Vero
[4] = test system: all cell lines tested (Plasmodium falciparum, mammalian, and fungal); assay: Antiproliferative activity over all cell lines tested; assay type: cell-based; conditions: P. falciparum, mammalian and fungal cells
[5] = Cytotoxicity, resazurin microplate assay; assay type: cell-based; conditions: human, NCI-H187 cells (human small-cell lung cancer, ATCC CRL-5804)
Method in brief: as §1

Row | SMILES | MIC (C. acutatum (BCC 58146)) [µM] | MIC [1] [µM] | IC50 at 3 d [2] [µM] | IC50 [3] [µM] | IC50 at 4 d (in vitro) [µM] | antiproliferative activity profile (in words) [4] | IC50 at 5 d [5] [µM]
1 | C[C@@H]1[C@H](O)[C@@H](C)/C=C/C=C/C=C/C=C/C=C/C=C/C=C/[C@H](O[C@@H]2O[C@H](C)[C@@H](O)[C@H](N)[C@@H]2O)C[C@@H]2O[C@](O)(C[C@@H](O)C[C@@H](O)[C@H](O)CC[C@@H](O)C[C@@H](O)CC(=O)O[C@H]1C)C[C@H](O)[C@H]2C(=O)O [Amphotericin B, reference compound] | 3.4 (≈ 3.14 µg/mL) | 1.7 (≈ 1.57 µg/mL) |  |  |  |  | 
2 | COc1cc(O)c2c(=O)c3c(O)cc(C)cc3oc2c1O [Compound 1, 1,5,8-trihydroxy-6-methoxy-3-methylxanthone] | > 174 | > 174 | > 174 | 58.9 | 58.9 | active only against mammalian cell lines | 19
3 | COc1cc(O)c2c(=O)c3c(O)cc(C)cc3oc2c1OC [Compound 2, 1,8-dihydroxy-5,6-dimethoxy-3-methylxanthone] | > 165 | > 165 | > 165 |  | > 165 |  | > 165
4 | COc1cc2oc3cc(C)cc(O)c3c(=O)c2c(C)c1O [Compound 3, 1,7-dihydroxy-6-methoxy-3,8-dimethylxanthone] | > 175 | > 175 | > 175 |  | > 175 |  | > 175
5 | CCC(=O)c1cc(OC)cc2oc3cc(C)cc(O)c3c(=O)c12 [Compound 4, 1-hydroxy-6-methoxy-3-methyl-8-propionylxanthone] | > 160 | > 160 | 42.5 |  | > 160 | active only against mammalian cell lines | > 160
6 | O=C(O)CCC(=O)OCCc1ccccc1 [Compound 7, 4-oxo-4-phenethoxybutanoic acid] | > 225 | > 225 | > 225 |  | > 225 |  | > 225
7 | COc1cccc2c1C(=O)c1c(O)c3c(c(O)c1C2=O)C[C@@](O)(C(=O)CO)C[C@@H]3O[C@H]1C[C@H](N)[C@H](O)[C@H](C)O1 [Doxorubicin, reference compound] |  |  | 11.9 |  |  |  | 0.2
